Results pooled from the literature.
Target: Atypical kinase COQ8A, mitochondrial (COQ8A, Homo sapiens, UniProt Q8NI60)

O=C(Nc1c[nH]nc1C(=O)NC1CCNCC1)c1cc(F)cc(F)c1  remaining binding (binding, competition with immobilised ligand; 1 µM): 100%
CN(C)c1nccc(-c2cnn3ncccc23)n1  remaining binding (binding; 1 µM): 88%
O=C(c1ccc(Nc2nccc(-c3cc4ccccc4s3)n2)cc1)N1CCC(N2CCCC2)CC1  remaining binding (binding, competition with immobilised ligand; 1 µM): 88%
Cn1nc(C(F)(F)F)cc1-c1cnc(N2CCc3cc(S(=O)(=O)Nc4c(F)cc(Cl)cc4F)cc(N4CCCC4=O)c32)nc1  remaining binding (cell-free assay, competition with immobilised ligand; 1 µM): 100%
O=C(c1ccc(Nc2ncc(Cl)c(-c3cc4ccccc4s3)n2)cc1)N1CCC(N2CCCC2)CC1  remaining binding (binding, competition with immobilised ligand; 1 µM): 78%
CCC(=O)N[C@@H]1CC[C@H](C(=O)N(C)c2ccc(-c3nc4ccccc4o3)cc2)C1  remaining binding (cell-free assay, competition with immobilised ligand; 1 µM): 99%
CNC(=O)[C@@H]1CC[C@@H](n2c(-c3ccc4cnccc4c3)nc3ccc(C(=O)NCc4cccc(C(N)=O)c4)cc32)C1  remaining binding (binding, competition with immobilised ligand; 1 µM): 100%
Cc1nc(Cc2cccc(C(F)(F)F)c2)sc1-c1ccc(C(N)=O)nc1  remaining binding (cell-free assay, competition with immobilised ligand; 1 µM): 62%
C[C@H]1CCN(c2nccc(-c3cnn4ncccc34)n2)C1  remaining binding (binding; 1 µM): 100%
CC(C)(C)c1ccc(-c2nc(CBr)nn2-c2cccc(O)c2)cc1  remaining binding (cell-free assay, competition with immobilised ligand; 10 µM): 86%
NS(=O)(=O)c1cc(NC(=O)C2(c3ccccc3Cl)CC2)ccc1Oc1cccc(Cl)c1  remaining binding (cell-free assay, competition with immobilised ligand; 1 µM): 100%
CC1CCCN1c1nccc(-c2cnn3ncccc23)n1 (stereo not drawn)  remaining binding (binding; 1 µM): 100%
Nc1ncc2c(n1)-c1c([nH]c3ccc(C#CC4CC4)cc13)CCCC2  remaining binding (binding, competition with immobilised ligand; 1 µM): 96%
COc1ncc2cc3ccccc3nc2c1C#N  remaining binding (cell-free assay, competition with immobilised ligand; 5 µM): 96%
CCN1CCN(Cc2ccc(C(=O)Nc3ccc(C)c(Oc4ccc5c(c4)CC(=O)N5)c3)cc2C(F)(F)F)CC1  remaining binding (binding, competition with immobilised ligand; 1 µM): 92%
C[C@@H]1CN(c2cc(-c3nn(C)c4ccc(OC5(C)CC5)cc34)ncn2)C[C@H](C)O1  remaining binding (cell-free assay, competition with immobilised ligand; 1 µM): 100%
N[C@H]1CCN(c2nccc(-c3cnn4ncccc34)n2)C1  remaining binding (binding; 1 µM): 79%
C[C@@H]1CN(c2ccc3ncc(-c4ccc5[nH]nc(C6CC6)c5c4)n3n2)C[C@H](C)O1  remaining binding (binding, competition with immobilised ligand; 0.5 µM): 100%
CC(=O)C1=C(C)N(c2cccc(C(F)(F)F)c2)C(=O)N[C@@H]1c1ccc(C#N)nc1  remaining binding (cell-free assay, competition with immobilised ligand; 1 µM): 100%
Cc1cnc(Nc2ccc(C(=O)N3CCC(N4CCCC4)CC3)cc2)nc1-c1cc2ccccc2s1  remaining binding (binding, competition with immobilised ligand; 1 µM): 85%
F[C@@H]1CCN(c2nccc(-c3cnn4ncccc34)n2)C1  remaining binding (binding; 1 µM): 100%
O=C(N[C@H]1CCCCC/C=C\C2C[C@@]2(C(=O)O)NC(=O)[C@@H]2C[C@@H](Oc3ccncc3)CN2C1=O)OC1CCCC1 (stereo partly drawn)  remaining binding (binding, competition with immobilised ligand; 1 µM): 90%
CN(C)c1nccc(-c2cnc3ncccn23)n1  remaining binding (binding; 1 µM): 100%
COc1cnc(Nc2cccc(S(N)(=O)=O)c2)nc1N1CCN(c2ccccc2)C(=O)C1  remaining binding (binding, competition with immobilised ligand; 1 µM): 100%
